For one compound, Activity results are on record in ChEMBL document CHEMBL1142626, “Insecticidal and mutagenic evaluation of two annonaceous acetogenins” (J Nat Prod, 2000).

Structures are written as SMILES. Bounds are passed on as bounds.

Assay [1] concerns Myzus persicae. In words: Antifeedant effect against Myzus persicae assessed as inhibition index at 100 ug/cm2 relative to control. The arrangement: scale not given: the % may be the effect or the level left. The format is functional. Put shortly:
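Choice settling test on apterous adult M. persicae: 20 boxes of 10 aphids per treatment. Settling inhibition %SI = [1 − (%aphids on treated/%aphids on control surface)] × 100.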

Assay [2] concerns Leptinotarsa decemlineata. As to the kind of experiment: Antifeedant effect against Leptinotarsa decemlineata assessed as feeding reduction at 10 ug/cm2. It counts as functional, organism-based. In a few lines: (§1)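 Choice test on leaf disks using adult L. decemlineata or newly emerged fifth-instar S. littoralis larvae. Five to 10 plates per treatment, three insects each. Uneaten leaf-disk area was measured by scanner. %FR = [1 − (treatment/control consumption)] × 100 per arena. Where FR exceeded 50%, EC50 was taken from linear regression of %FR on log dose.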

For assay [3], the system named is Spodoptera littoralis. As to the kind of experiment: Antifeedant effect against Spodoptera littoralis L6 larvae assessed as relative consumption rate at 10 ug, po after 72 hrs. The format is functional. Put shortly:
(§2)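 Preweighed, newly emerged S. littoralis L6 larvae (20 per experiment) were orally cannulated with 10 µg in 2 µL DMSO; controls got solvent alone. Relative consumption and growth rates were calculated at 72 h on a dry-weight basis. Log-transformed weights were analysed by ANOVA with LSD tests.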

Assay [4] concerns Spodoptera littoralis. In words: Antifeedant effect against Spodoptera littoralis L6 larvae assessed as relative growth rate at 10 ug, po after 72 hrs. It counts as functional. Put shortly:
as §2

Assay [5] deals with Leptinotarsa decemlineata. In words: Insecticidal activity against Leptinotarsa decemlineata assessed as mortality at 5 ug by hemolymph injection after 72 hrs. The format is functional. In a few lines: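 Adult L. decemlineata (20 beetles) were injected with 5 µg in DMSO through the metepimeron suture of the thorax. Beetles were kept on potato leaves. Symptoms and mortality were recorded up to 3 days, analysed by contingency tables and Abbott-corrected.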

The subject of assay [6] is Myzus persicae. In words: Insecticidal activity against Myzus persicae assessed as increase in mortality at 100 ug/cm2 observed daily for 4 days. It counts as functional, organism-based. In a few lines: (§3)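 No-choice test: 20 boxes, each with five same-age apterous adult M. persicae (100 insects). Nymphs produced in the first 48 h were separated from adults and kept in similarly treated boxes. Both were observed daily for 4 days for mortality. Analysed by contingency tables and LSD test.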

Assay [7] deals with Myzus persicae. In words: Insecticidal activity against Myzus persicae assessed as offspring production at 100 ug/cm2 observed daily for 4 days. The format is functional, organism-based. In a few lines: as §3
In assay [8] the test system is Myzus persicae. As to the kind of experiment: Insecticidal activity against Myzus persicae assessed as offspring production at 50 ug/cm2 observed daily for 4 days. It counts as functional, organism-based. Put shortly:
as §3

In assay [9] the test system is Spodoptera littoralis. In words: Antifeedant effect against Spodoptera littoralis assessed as feeding reduction at 100 ug/cm2 relative to control. It counts as functional. The arrangement: scale not given: the % may be the effect or the level left. Put shortly:
as §1

For the compound `C=C(C)[C@H]1Cc2c(ccc3c2O[C@@H]2COc4cc(OC)c(OC)cc4[C@@H]2C3=O)O1` [ROTENONE], the Activity in the assay with Myzus persicae [1] is under 40%; in assay [2], “Toxic”; in the assay on Spodoptera littoralis [3], 20.88 mg; with Spodoptera littoralis [4], 3.47 mg; in [5], 100%; in the assay with Myzus persicae [6] it was “Non-toxic”. The Activity entry with Myzus persicae [7] was “Toxic”; in the assay on Myzus persicae [8], “Toxic”; in the assay with Spodoptera littoralis [9] it was over 40%.
